Among the data in ChEMBL document CHEMBL4513216, “Probing the Open Global Health Chemical Diversity Library for Multistage-Active Starting Points for Next-Generation Antimalarials” (ACS Infect Dis, 2020) are cytotoxicity values, retold here.

SMILES strings stand for the structures.

A short description of this series: Toxicity liver stage against HepG2, at 10uM. In kind it is cell-based. The arrangement: test concentration 10 uM, cell line HepG2-A16-CD81EGFP. The following applies: human, HepG2-A16-CD81EGFP cells; read-out: INHIBITION
The method, boiled down: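 Uninfected HepG2-A16-CD81EGFP cells, 3 × 10^3 per well, 1536-well, plated on prespotted compound at 10 μM final, parasite-free screening media added to match infected plates; puromycin 10 μM positive, DMSO 0.5% negative; run in parallel with 48 h PbLuc assay at 37 °C, 5% CO2; viability by CellTiter-Glo luminescence, normalized to controls.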
Turning to `CCCc1ncc(C(=O)c2ccc(OC)cc2)n1C`, the cytotoxicity at 10 µM is 22.3%.
Consider `COCC(=O)NC[C@H]1C[C@@H]2CCN1C[C@@H]2CN1CCc2ccccc21`, for which the cytotoxicity at 10 µM was determined as 3.29%.
As for `CC(=O)N1CCC(N2C[C@@H](F)[C@@H](OCc3nc4ncccc4[nH]3)C2)CC1`, the cytotoxicity at 10 µM worked out at 6.1%.
In the case of `COc1ccc2[nH]c(C[C@@H]3C[C@@H](C(C)C)[C@H](CN(C)C)C=C3C)nc2c1` it was -0.626%; in that of `CC1(CO)COC(Cc2ccc(Cl)cc2)=N1` (stereo not drawn), 12.6%.
In the case of `CC1=Nc2c(c(=O)[nH]n2C2CCOCC2)C(c2cccc(O)c2)S1` (stereo not drawn) it was -6.81%; in that of `O=C(Cc1cccc(F)c1)N1C[C@H]2CN(Cc3cccnc3)C[C@H]2C1`, 0.0515%; in that of `CCN1C(=O)CCC12CCCN(CCc1ccccc1)C2` (stereo not drawn), -0.449%.
As for `CC(C)NC(=O)[C@H]1CCS(=O)(=O)[C@@H]2CN(c3ncccn3)C[C@H]12`, the figure is -123%; as for `CC1=N[C@@]2(CC[C@@H]3CN(C(=O)Nc4ccc(F)cc4)C[C@@H]32)C(=O)N1C`, 8.1%.
On to `CC(=O)N1CCc2nc3sc(C(N)=O)c(N)c3c(C(F)(F)F)c2C1`, for which the cytotoxicity at 10 µM turned out to be 6.28%.
As to `CC(=O)c1cccc(-n2nc(C(C)=O)c(C(C)=O)c2C)c1`, the cytotoxicity at 10 µM worked out at 4.45%.
Take `Cc1occc1C(=O)N1CCC2(CC1)CC(c1cccnc1)C(=O)N2C` (stereo not drawn): the cytotoxicity at 10 µM is -7.09%.
In the case of `O=C(NCC1CC1)C1CN(C(=O)c2cccnc2)CC12CCOCC2` (stereo not drawn), the cytotoxicity at 10 µM amounted to 3.25%.
On to `COCC(=O)Nc1cnn(COc2ccc(F)cc2Cl)c1`, for which the cytotoxicity at 10 µM is -4.52%.
As to `CCn1cc(Br)c(C(=O)NCc2cccnc2)n1`, the cytotoxicity at 10 µM was -10.1%.
As for `CC1(C(=O)NC2CCCC2)CCCN(c2ncccn2)C1` (stereo not drawn), the figure is -27.3%.
For `CCS(=O)(=O)N1CCCC(c2ccnc(N(C)C)c2)C1` (stereo not drawn), the cytotoxicity at 10 µM is -5.16%.
For `COc1ccccc1OCCNC(=O)NCc1nc(C)no1`, the cytotoxicity at 10 µM is 6.67%.
As for `CCc1cnc(CN(C)C2CCN(c3sccc3C#N)C2=O)s1` (stereo not drawn), the figure is 8.32%; as for `COc1cccc(OC)c1CC(=O)NC(C#N)c1ccsc1` (stereo not drawn), 14.9%; as for `CCn1c(C)cc(C(=O)N2CCC(Nc3cccnn3)CC2)c1C`, 4.71%.
Turning to `CC(=O)NC1(C(=O)N2CCC(Nc3cccnn3)CC2)CCCCC1`, the cytotoxicity at 10 µM was -5.26%.
Turning to `Cc1nc(N2CCN(C(=O)CC3CCCC3)CC2)c2cnn(C)c2n1`, the cytotoxicity at 10 µM stood at 6.24%.
`CCOCCC1(CNC(=O)c2ccsc2)CCC1`: the cytotoxicity at 10 µM was determined as 7.92%.
With `COc1ncccc1CNC(=O)N1CCC(CNC(C)=O)CC1`, the cytotoxicity at 10 µM came out at 3.4%.
In the case of `CC(C)(C)NC(=O)CNC(=O)c1cccnc1Oc1cccnc1` it was 4.11%; in that of `Cc1c(C(=O)NCCCC(N)=O)sc2ccc(F)cc12`, 14.6%; in that of `OCC1(NCc2cnc(-c3cccs3)s2)CCOCC1`, -1.99%.
In the case of `CN(Cc1cnn(C)c1)C(=O)c1ccc(=O)n(Cc2ccccc2)n1` it was -134%; in that of `Cc1nsc(NCCNS(=O)(=O)c2ccccc2)n1`, -2.78%.
As to `CCOc1ncccc1C(=O)N1CCCC(n2nc(C)cc2C)C1` (stereo not drawn), the cytotoxicity at 10 µM is -5.54%.
`NC(=O)N1CC(OCc2cccc3ccccc23)C1`: the cytotoxicity at 10 µM was -0.396%.
In the case of `CCN(C)c1ccc(CNC(=O)c2ccc(NC(N)=O)cc2)cc1F` it was 7.52%; in that of `O=c1[nH]c2ccccc2c(=O)n1Cc1nnnn1C1CC1`, -16.1%.
On to `CC(C)NC(=O)CC(C)NC(=O)N(C)Cc1cc(Cl)cn1C` (stereo not drawn), for which the cytotoxicity at 10 µM is -0.414%.
In the case of `O=C(NCCN1CCOCC1)N(Cc1ccoc1)C1CCCCC1` it was -0.315%.
Consider `Cc1ccsc1C(=O)Nc1cc(Br)c(=O)n(C)c1`, for which the cytotoxicity at 10 µM was -15.1%.
As to `CC(C)(C(N)=O)S(=O)(=O)c1ccc(Br)cc1`, the cytotoxicity at 10 µM is 4.4%.
As to `CCN(c1ccc(C(=O)NCc2ccnc(C)n2)cc1)C(C)C`, the cytotoxicity at 10 µM is -8.78%.
Take `CCOc1ncccc1CNC(=O)N1CCCC1c1cc(C)no1` (stereo not drawn): the cytotoxicity at 10 µM stood at 23.7%.
For the compound `CN(CCOc1cccc(CN)c1)C1CCOCC1`, the cytotoxicity at 10 µM was -1.35%.
`O=C(NCC(O)c1ccc(F)c(F)c1)c1cccnc1OCC(F)(F)F` (stereo not drawn): the cytotoxicity at 10 µM is -10.2%.
In the case of `Cc1cc2ccccc2n1CCC(=O)NCCS(C)(=O)=O`, the cytotoxicity at 10 µM is -5.79%.
Regarding `Cc1cc(C(F)(F)F)cc(N2C[C@@H](CN(C)CCO)[C@@H](CO)C2)n1`, the cytotoxicity at 10 µM was -14.4%.
As for `Cc1nc(CC(=O)N2CCCN(c3ccc(F)cc3)CC2)cs1`, the figure is 3.35%; as for `CCN1CCC(CC(=O)NCCc2nc(N)cc(O)n2)CC1`, 0.821%.
`Cc1ncsc1CCN(C)C(=O)C(c1cccnc1)N1CCOCC1` (stereo not drawn): the cytotoxicity at 10 µM is -6.02%.
For `CCc1ncc(-c2cn(CCSc3ncn[nH]3)nn2)cn1`, the cytotoxicity at 10 µM came out at 1.41%.
As for `O=C1CCOCCN1Cc1ccc(Cl)c(F)c1`, the figure is -3.31%.
Take `Cc1cccc(C(C(=O)N2CCN(C(=O)c3ccc[nH]3)CC2)N(C)C)c1` (stereo not drawn): the cytotoxicity at 10 µM was -7.55%.
For the compound `CC1(C)CNC(=O)c2nc(-c3nnc(-c4ccccc4)[nH]3)[nH]c2C1`, the cytotoxicity at 10 µM is -5.79%.
On to `COCCC1(CO)CCCN(C(=O)c2cc(=O)[nH]c(=O)[nH]2)C1` (stereo not drawn), for which the cytotoxicity at 10 µM is -5.16%.
On to `Cc1ccncc1-n1cc(CCO)cn1`, for which the cytotoxicity at 10 µM was -2.51%.
Turning to `CCc1nc2c(c(N(C)Cc3nncn3CCOC)n1)CCNCC2`, the cytotoxicity at 10 µM was -7.63%.
As for `O=c1c2ccccc2cnn1Cc1cncn1C1CC1`, the figure is 3.72%; as for `O=C(c1cncc(NCC2COc3ccccc3C2)n1)N1CCCCC1` (stereo not drawn), 1.64%.
On to `CO[C@H]1CNC[C@@H]1NC(=O)CCc1nc(-c2ccccc2)no1`, for which the cytotoxicity at 10 µM was -1.13%.
As for `O=C(C1CCCC1)N1CC[C@]2(O)CCN(Cc3ncccn3)C[C@@H]2C1`, the figure is 9.04%.
`CCc1ncc(C(=O)NCCn2c(C)cc(C)nc2=O)cn1`: the cytotoxicity at 10 µM was -1.75%.
For the compound `COc1ccc(OCC(C)NS(C)(=O)=O)cc1` (stereo not drawn), the cytotoxicity at 10 µM was 16.6%.
As for `CCc1cc(N2CCSCC2)n2nc(C)c(C)c2n1`, the figure is -0.854%.
On to `O=C(Cc1cccc(Cl)c1)N[C@@H]1CCNC[C@H]1O`, for which the cytotoxicity at 10 µM amounted to 2.28%.
As for `Cc1scc(C(=O)N2CCC3(CC(=O)NC3=O)C2)c1-c1ccccc1` (stereo not drawn), the figure is -17.5%; as for `Cc1nc(-c2cccc(C(=O)O)c2)cc(C2CCN(C(C)C)C2)n1` (stereo not drawn), 5.32%; as for `Cc1cnc(C(=O)N2CCCCC2c2[nH]ncc2S(C)(=O)=O)cn1` (stereo not drawn), 2.12%.
As for `CCOc1ccc2cc(C(=O)N3CCn4c(CC)nnc4C3)[nH]c2c1`, the figure is -4.77%; as for `COC(=O)c1ccc(N2CCN(CCS(C)(=O)=O)C(C)C2)cc1` (stereo not drawn), -5.57%.
In the case of `O=C(CN1CCCCC1Cn1cncn1)NCCOc1ccccc1` (stereo not drawn), the cytotoxicity at 10 µM was -3.54%.
In the case of `CCNc1cc2c(nn1)CCN(C(=O)CCc1c(C)noc1Cl)C2` it was -3.25%; in that of `O=C(CCCc1ccccn1)N1CCCC1c1noc(C2CC2)n1` (stereo not drawn), -4.47%; in that of `CC(NC(N)=O)C(=O)N(C)CCCc1cc(-c2ccccc2)no1` (stereo not drawn), -1.86%.
With `Cn1c(C2CC2)nc2c1CCN(CCS(=O)(=O)c1ccccc1)C2`, the cytotoxicity at 10 µM came to 3.73%.
As for `COC(=O)c1ccc(CN[C@@H]2COC[C@H]2Cc2cc(C)no2)cc1`, the cytotoxicity at 10 µM is -23%.
As for `Cc1oncc1C(=O)N[C@@H]1CN(Cc2ccco2)C[C@@H]2CCCO[C@@H]21`, the cytotoxicity at 10 µM was -109%.
As for `c1cnc2c(c1)cc([C@@H]1CCCO1)n2CCN1CCOCC1`, the figure is -19.7%; as for `Cc1ccc(C(=O)N2C[C@@H]3[C@@H](C2)OCC(=O)N3Cc2cccnc2)o1`, 3.8%; as for `CCS(=O)(=O)N1CCC2(CC1)CC(Oc1ccccn1)CO2` (stereo not drawn), -1.58%.
In the case of `Cc1nc(C2(O)CCCNCC2)sc1CCOc1ccccc1F` (stereo not drawn) it was -36.5%; in that of `O=C(Cc1ccccc1)N1C[C@@H]2OCCN(CC3CCCO3)[C@@H]2C1` (stereo partly drawn), -3.09%; in that of `C[C@@H]1CN(C2CCOC2)C[C@]12CCN(Cc1cccnc1)C2=O` (stereo partly drawn), -106%.
With `O=C(N1CCOCC1)[C@@]12CCO[C@@H]1CCN(C1CCCCC1)C2`, the cytotoxicity at 10 µM came to 2.14%.
Consider `COCC(=O)NC[C@]12COC[C@H]1CN(Cc1ccc3c(c1)OCO3)C2`, for which the cytotoxicity at 10 µM is -112%.
For the compound `CN(C)S(=O)(=O)N1CC[C@]2(C[C@H](Oc3cccnc3)CO2)C1`, the cytotoxicity at 10 µM is -0.465%.
With `Cc1cccc(CN2CCC3(CCCN(C(=O)NC4CC4)C3)C2=O)n1` (stereo not drawn), the cytotoxicity at 10 µM came out at 12.2%.
For `Cc1ccoc1C(=O)N1C[C@@H]2[C@@H](C1)OCC(=O)N2Cc1cccnc1`, the cytotoxicity at 10 µM worked out at 9.38%.
Consider `CO[C@H]1CCN(Cc2cnn(C)c2)[C@@H]2CN(Cc3cccnc3)C[C@H]12`, for which the cytotoxicity at 10 µM was -4.17%.
As for `NC(=O)C1Cn2ccnc2C2(CCN(C(=O)NC3CCCC3)CC2)O1` (stereo not drawn), the figure is -104%; as for `c1ccc(CO[C@@H]2CN(Cc3cccnc3)[C@@H]3COC[C@@H]32)nc1`, -98.7%; as for `COC(=O)Cn1c(=O)[nH]c2cn(-c3ccc(Cl)cc3)c(=O)n21`, 23.7%.
As for `Cc1ccc(CNS(=O)(=O)C=c2[nH]c(=O)n3cccc3c2=O)cc1`, the figure is 6.38%; as for `CN(C)C(=O)CN1C[C@H]2CC[C@@H](C1)N(Cc1cc(F)ccc1F)C2`, -24%.
For `O=C(Cc1cccnc1)N1C[C@@H]2CC[C@H]1CN(Cc1ccc(F)cc1)C2`, the cytotoxicity at 10 µM was 4.54%.
